# ChEMBL document CHEMBL3627626, “6-Substituted Pyrrolo[2,3-d]pyrimidine Thienoyl Regioisomers as Targeted Antifolates for Folate Receptor α and the Proton-Coupled Folate Transporter in Human Tumors” (J Med Chem, 2015)
# Calls of active or inactive are those of the source. The calls are words filed in the database; no cut-off is given here.
# Tests used:
# SK-OV-3 [1] = experiment: Antitumor activity against human SKOV3 cells expressing RFC/PCFT/FRalpha xenografted in folate-deficient diet fed NCR SCID mouse assessed as delay in tumor growth at 16 mg/kg, iv administered every 4 days on day 3, 7, 11 measured twice per week; assay type: functional, organism-based
# Outline: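 Ten-week-old female NCR SCID mice, fed a folate-deficient or standard folate-replete diet, were implanted subcutaneously and bilaterally with SKOV3 tumour fragments. Randomised at 5 mice/group. Dosed intravenously, 0.2 mL per injection, in 5% ethanol/1% Tween-80/0.5% NaHCO3 in water at pH 6.5, on days 3, 7 and 11. Tumours measured twice weekly and mice weighed daily. T/C taken on day 21; growth delay and log cell kill also reported.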
# Mus musculus = experiment: Toxicity in folate-replete diet fed NCR SCID mouse xenografted with human SKOV3 cells expressing RFC/PCFT/FRalpha assessed as body weight loss at 16 mg/kg, iv administered every 4 days on day 3, 7, 11; assay type: organism-based, SK-OV-3; details: in vivo, 96 h
# D4 = experiment: Selectivity ratio of IC50 for human RFC expressed in Chinese hamster PC43-10 cells assessed as cell growth inhibition to IC50 for human FRbeta expressed in Chinese hamster D4 cells assessed as cell growth inhibition; assay type: cell-based
# PC43-10 = experiment: Selectivity ratio of IC50 for human RFC expressed in Chinese hamster PC43-10 cells assessed as cell growth inhibition to IC50 for human PCFT expressed in Chinese hamster R2/PCFT4 cells assessed as cell growth inhibition; assay type: cell-based
# SK-OV-3 [2] = experiment: Antiproliferative activity against human SKOV3 cells after 96 hrs by CellTiter-Blue assay; assay type: functional, cell-based; details: SK-OV-3, 96 h
# Outline: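 IGROV1 and SKOV3 cells plated at ~2500–5000 cells/well in folate-free RPMI 1640 with 10% dialyzed FBS, antibiotics and 2 nM LCV, over a range of drug concentrations, ±200 nM folic acid in parallel. Incubated up to 96 h. Viability read by Cell Titer Blue fluorescence (ex 560/em 590 nm).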
# [3] = target: Folate receptor beta (Homo sapiens) (UniProt P14207); experiment: Displacement of [3H]-folic acid from human FRbeta expressed in Chinese hamster D4 cells after 15 mins relative to folic acid; assay type: cell-based
# Chain of Folate receptor beta (Homo sapiens) (P14207 17-230 limits assumed): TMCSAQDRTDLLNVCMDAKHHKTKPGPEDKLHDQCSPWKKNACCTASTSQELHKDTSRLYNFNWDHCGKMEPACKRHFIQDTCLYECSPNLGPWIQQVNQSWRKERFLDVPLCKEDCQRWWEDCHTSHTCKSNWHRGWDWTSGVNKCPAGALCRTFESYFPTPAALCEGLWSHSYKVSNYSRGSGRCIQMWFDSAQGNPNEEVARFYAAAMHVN
# Outline: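 Competitive binding to surface folate receptor on RT16 (FRα) or D4 (FRβ) CHO cells. Cells were acid-washed (pH 3.5) to strip bound folate, then incubated in HEPES-buffered saline pH 7.4 with 50 nM [3H]folic acid plus unlabeled ligand (0–1000 nM) for 15 min at 0 °C. Bound label was normalised to protein. Affinity is the inverse molar ratio for 50% displacement, with folic acid set to 1. Mean of 4–10 experiments ±SE.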
# [4] = target: T1, Proton-coupled folate transporter (Homo sapiens) (UniProt Q96NT5); experiment: Binding affinity to human PCFT expressed in Chinese hamster R2/PCFT4 cells assessed as intracellular drug level at 0.5 uM at 37 degC at pH 5.5 measured over 5 mins; assay type: cell-based
# T1 sequence (whole entry): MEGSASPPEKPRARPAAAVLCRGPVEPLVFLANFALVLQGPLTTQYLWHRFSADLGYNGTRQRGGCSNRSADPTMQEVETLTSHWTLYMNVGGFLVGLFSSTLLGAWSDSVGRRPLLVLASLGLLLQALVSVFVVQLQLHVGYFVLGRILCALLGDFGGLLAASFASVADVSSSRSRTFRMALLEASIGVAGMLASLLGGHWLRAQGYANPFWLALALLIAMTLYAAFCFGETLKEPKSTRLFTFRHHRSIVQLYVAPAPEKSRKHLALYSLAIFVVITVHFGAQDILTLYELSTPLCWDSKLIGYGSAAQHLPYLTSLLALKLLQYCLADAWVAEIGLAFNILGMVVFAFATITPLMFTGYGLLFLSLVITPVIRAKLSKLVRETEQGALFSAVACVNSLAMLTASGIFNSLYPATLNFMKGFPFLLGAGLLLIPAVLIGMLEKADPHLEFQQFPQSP
# R2 = experiment: Cellular uptake in PCFT-null Chinese hamster R2 cells at 0.5 uM at 37 degC at pH 5.5 measured over 2 mins; assay type: ADME, cell-based, Cricetulus griseus; details: r2, pH 5.5, 2 min
# Outline: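 R2/PCFT4 or PCFT-null R2 CHO cells were grown in suspension from spinner flasks. Uptake of 0.5 μM [3H]drug measured over 2 min at 37 °C in MES-buffered saline pH 5.5, with or without 10 μM unlabeled competitor. Uptake was quenched with ice-cold DPBS and cells solubilised in NaOH. Results are pmol/mg protein, mean ±SEM of three experiments.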
# [5] = target: T2, Trifunctional purine biosynthetic protein adenosine-3 (Homo sapiens, UniProt P22102); experiment: Inhibition of human recombinant His-tagged GARFTase assessed as formation of 5,8-dideazafolate from 10-formyl-5,80-dideazafolic acid measured every 15 secs over 20 mins by spectrophotometric analysis
# T2 sequence (P22102 whole entry): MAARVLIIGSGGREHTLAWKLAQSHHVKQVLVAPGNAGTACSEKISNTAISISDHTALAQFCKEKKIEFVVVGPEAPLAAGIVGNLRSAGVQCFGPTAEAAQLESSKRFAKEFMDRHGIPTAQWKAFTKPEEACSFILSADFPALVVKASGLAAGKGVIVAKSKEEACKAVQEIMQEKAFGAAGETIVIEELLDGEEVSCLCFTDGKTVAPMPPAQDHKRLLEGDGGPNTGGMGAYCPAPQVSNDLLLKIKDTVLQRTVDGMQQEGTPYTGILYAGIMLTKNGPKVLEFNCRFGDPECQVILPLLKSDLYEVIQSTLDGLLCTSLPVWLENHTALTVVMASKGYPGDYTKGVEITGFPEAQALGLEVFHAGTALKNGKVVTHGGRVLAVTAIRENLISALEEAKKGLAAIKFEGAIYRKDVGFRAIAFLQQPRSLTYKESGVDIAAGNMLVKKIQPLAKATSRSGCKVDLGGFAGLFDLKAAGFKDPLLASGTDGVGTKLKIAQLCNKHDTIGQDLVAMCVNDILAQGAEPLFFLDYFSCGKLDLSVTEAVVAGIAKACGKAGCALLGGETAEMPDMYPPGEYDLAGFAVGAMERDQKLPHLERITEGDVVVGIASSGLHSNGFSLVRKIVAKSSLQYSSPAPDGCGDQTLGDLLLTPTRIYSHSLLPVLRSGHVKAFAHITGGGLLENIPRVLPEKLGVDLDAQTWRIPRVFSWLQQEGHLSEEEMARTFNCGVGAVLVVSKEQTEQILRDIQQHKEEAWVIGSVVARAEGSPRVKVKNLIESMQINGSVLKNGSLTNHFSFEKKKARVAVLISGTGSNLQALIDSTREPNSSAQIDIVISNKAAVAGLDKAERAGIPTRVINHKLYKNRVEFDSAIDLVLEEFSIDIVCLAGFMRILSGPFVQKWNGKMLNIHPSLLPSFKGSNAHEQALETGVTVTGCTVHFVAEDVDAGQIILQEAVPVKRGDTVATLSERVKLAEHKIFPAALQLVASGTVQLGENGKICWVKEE
compound,measurement,setting,value
Nc1nc2[nH]c(CCCc3cc(C(=O)N[C@@H](CCC(=O)O)C(=O)O)cs3)cc2c(=O)[nH]1,Activity,SK-OV-3 [1],Active
same,Activity,Mus musculus,Non-toxic
same,Ratio IC50,D4,1890
same,Ratio IC50,PC43-10,29
same,IC50,SK-OV-3 [2],15.5 nM
same,Activity,[3],35%
same,Activity,[4],Active
same,Drug uptake,R2,Not Active
same,Ki,[5],9.1 nM
